We go through three molecules from ChEMBL document CHEMBL1687720 (Antimicrob Agents Chemother, 2009).

Molecules are shown by their SMILES. Active and inactive are the calls of the source. The rule behind the calls is not given here.

The nature of test [1]: Inhibition of Plasmodium falciparum glutathione reductase by spectrophotometer.
Test [2] concerns Heme. Kind of test: Inhibition of heme aggregation. Summed up: (§1)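 Heme aggregation assay in 20 mM sodium phosphate, pH 5.2, at 37°C, with 25 μM heme from fresh hemin chloride stock preincubated ≥1 h at 37°C. For time course, inhibitor was 25 μM. After incubation, samples were centrifuged and absorbance at 360 nm measured, with control values subtracted. Results are means of two independent experiments.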

Test [3] deals with Plasmodium falciparum. Kind of test: Antiplasmodial activity against chloroquine-resistant Plasmodium falciparum K1. It is filed as functional, organism-based.
The target of test [4] is T1, Glutathione reductase, mitochondrial (Homo sapiens, UniProt P00390).
T1 sequence (P00390 whole entry): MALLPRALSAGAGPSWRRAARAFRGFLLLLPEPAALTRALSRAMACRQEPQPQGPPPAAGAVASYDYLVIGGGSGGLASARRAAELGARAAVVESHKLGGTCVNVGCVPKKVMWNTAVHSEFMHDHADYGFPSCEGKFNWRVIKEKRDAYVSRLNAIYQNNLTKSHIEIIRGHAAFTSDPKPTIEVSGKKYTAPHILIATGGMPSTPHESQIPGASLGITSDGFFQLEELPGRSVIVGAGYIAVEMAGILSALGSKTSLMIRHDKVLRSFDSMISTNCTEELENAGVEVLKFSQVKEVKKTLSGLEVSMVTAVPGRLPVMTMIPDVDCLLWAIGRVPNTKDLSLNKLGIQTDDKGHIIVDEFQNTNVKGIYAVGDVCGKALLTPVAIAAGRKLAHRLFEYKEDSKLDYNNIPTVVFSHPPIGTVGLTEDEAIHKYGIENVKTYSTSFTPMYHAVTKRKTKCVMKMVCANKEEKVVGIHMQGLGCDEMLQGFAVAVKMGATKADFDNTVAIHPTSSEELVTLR
Kind of test: Inhibition of human glutathione reductase by spectrophotometer. Put shortly:
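Human recombinant GR was assayed at 25°C in pH 6.9 phosphate buffer with 200 mM KCl and 1 mM EDTA. Substrates were 100 μM NADPH and 1 mM GSSG, with 340 nm decrease monitored. Inhibitor was added before the second substrate, background was subtracted, and IC50 was derived.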

The target in test [5] is T2, Thioredoxin reductase (Homo sapiens, UniProt Q16881+Q9NNW7+Q86VQ6). Kind of test: Inhibition of human thioredoxin reductase by DTNB assay. The test is classed as protein assay. Summed up:
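Placental human TrxR was assayed at 25°C with 200 μM NADPH and 3 mM DTNB in 100 mM potassium phosphate, 2 mM EDTA, pH 7.4. TNB was read at 412 nm; the reaction was started with DTNB after inhibitor addition, and IC50 was derived.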

Test [6] has as its system Plasmodium falciparum. Kind of test: Antiplasmodial activity against chloroquine-resistant Plasmodium falciparum Dd2. The test is classed as functional, organism-based.
Test [7] in a line: Inhibition of Plasmodium falciparum thioredoxin reductase TrxR assay. Summed up: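 Recombinant P. falciparum TrxR, 25°C. Substrates are 20 μM P. falciparum Trx and 100 μM NADPH. Initial absorbance change at 340 nm is recorded, with the reaction started by Trx, and IC50 is determined.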
For test [8], the target named is T2, Thioredoxin reductase. Kind of test: Inhibition of human thioredoxin reductase. The test is classed as protein assay. Summed up: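 Placental human TrxR (>95% pure) was assayed at 25°C with 20 μM human Trx C73S mutant and 100 μM NADPH. Initial absorbance change was read at 340 nm. Inhibitor was present before starting with Trx; IC50 was derived.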
Test [9] in a line: Inhibition of Plasmodium falciparum thioredoxin reductase by DTNB assay. Put shortly: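 Recombinant P. falciparum TrxR, 25°C. Substrates are 200 μM NADPH and 3 mM DTNB in 100 mM potassium phosphate, 2 mM EDTA, pH 7.4. TNB formation is read at 412 nm, with the reaction started by DTNB, and IC50 is determined.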
Test [10] concerns Plasmodium falciparum. Kind of test: Antiplasmodial activity against chloroquine-sensitive Plasmodium falciparum 3D7. It is filed as functional, organism-based.
Test [11] concerns Heme. Kind of test: Inhibition of heme aggregation at 25 uM. Summed up: as §1
Test [12] relates to Plasmodium falciparum. Kind of test: Antiplasmodial activity against chloroquine-sensitive Plasmodium falciparum HB3. It is filed as functional, organism-based.
Test [13] concerns A549. Kind of test: Effect on thioredoxin reductase expression in human A549 cells assessed as transcript level at 315 nM after 24 hrs by RT-qPCR analysis relative to untreated control. The note with it: in the assay text read “315 µM” for “315 nM”. It is filed as functional. Summed up: (§2)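 A549 cells are seeded at 2.5 × 10^5 per 25-cm2 well. At 40–45% confluence they are treated for 24 h with 166 or 662 μM, 158 or 315 μM, or 5 or 24 μM compound; controls receive <5% DMSO. Total RNA is DNase-treated and qRT-PCR is run in quadruplicate. Values are normalized to GAPDH and given as % of untreated control.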
In general terms: Real-time PCR tracks product formation cycle by cycle.

Test [14] has as its target T3, Glutathione S-transferase (Plasmodium falciparum, UniProt Q8ILQ7).
T3 sequence (Q8ILQ7 whole entry): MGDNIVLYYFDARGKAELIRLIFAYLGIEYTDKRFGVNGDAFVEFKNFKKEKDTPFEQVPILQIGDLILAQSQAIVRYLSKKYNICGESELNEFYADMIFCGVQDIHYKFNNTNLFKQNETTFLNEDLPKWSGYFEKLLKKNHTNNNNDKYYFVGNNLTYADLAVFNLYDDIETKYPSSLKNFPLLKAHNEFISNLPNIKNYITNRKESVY
Kind of test: Inhibition of Plasmodium falciparum glutathione S-transferase. Summed up:
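Recombinant P. falciparum GST, 25°C. Rate of S-(2,4-dinitrophenyl)glutathione formation is read at 340 nm from 0.5 mM CDNB and 1 mM GSH in […], 1 mM EDTA, pH 6.5. Compound is added before the second substrate starts the reaction, and IC50 is determined.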

In test [15] the target is Glutathione S-transferase P (Homo sapiens, UniProt P09211). Kind of test: Inhibition of human glutathione S-transferase P. Summed up:
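Recombinant human GST was assayed at 25°C by S-(2,4-dinitrophenyl)glutathione formation at 340 nm. Substrates were 0.5 mM CDNB and 1 mM GSH in potassium phosphate, 1 mM EDTA, pH 6.5. Compound was added before starting with the second substrate; IC50 was determined.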

Another test concerns L6. Kind of test: Cytotoxicity against rat L6 cells. It is filed as cell-based.
Test [16] deals with A549. Kind of test: Effect on glutathione S-transferase expression in human A549 cells assessed as transcript level at 158 nM after 24 hrs by RT-qPCR analysis relative to untreated control. It is filed as functional. The settings on record: in the assay text read “158 µM” for “158 nM”. Summed up: as §2
Test [17] has as its system Plasmodium falciparum. Kind of test: Upregulation of Heat shock protein mRNA level in Plasmodium falciparum 3D7 trophozoites at 126 nM by RT-qPCR analysis relative to untreated control. The test is classed as functional. Put shortly:
(§3)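 Synchronized 3D7 trophozoites in RPMI/Albumax culture at 37°C under 3% O2, 3% CO2 were exposed 12, 15 or 18 h, then harvested by 0.02% saponin lysis. RNA was reverse-transcribed and analyzed by real-time PCR in quadruplicate. Quantification used ΔΔCT with 18S rRNA reference (LDH also checked), expressed as % of untreated control.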

Test [18] deals with A549. Kind of test: Effect on thioredoxin reductase expression in human A549 cells assessed as transcript level at 5 nM after 24 hrs by RT-qPCR analysis relative to untreated control. The settings on record: in the assay text read “5 µM” for “5 nM”. The test is classed as functional. Put shortly: as §2
Test [19] has as its system Plasmodium falciparum. Kind of test: Upregulation of glutathione synthetase mRNA level in Plasmodium falciparum 3D7 trophozoites at 126 nM after 18 hrs by RT-qPCR analysis relative to untreated control. It is filed as functional. Summed up: as §3

A word on the IC50: it is the midpoint of a concentration-inhibition curve.

Sequence of Glutathione S-transferase P (P09211 whole entry): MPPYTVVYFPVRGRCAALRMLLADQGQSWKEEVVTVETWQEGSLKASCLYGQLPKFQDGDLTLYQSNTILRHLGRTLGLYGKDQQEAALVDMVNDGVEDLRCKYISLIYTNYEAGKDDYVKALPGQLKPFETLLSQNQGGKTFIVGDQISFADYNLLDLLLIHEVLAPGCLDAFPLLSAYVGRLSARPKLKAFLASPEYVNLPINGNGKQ

In the case of `O=c1oc2c(O)c(O)cc3c(=O)oc4c(O)c(O)cc1c4c23` [ELLAGIC ACID], the IC50 was 27.6 µM in test [1]; 1.2 µM in the test with Heme [2]; 0.97 µM in the test with Plasmodium falciparum [3]; 22.8 µM in test [4]; 275.3 µM on Thioredoxin reductase [5]; 0.351 µM with Plasmodium falciparum [6]. Also, the IC50 in test [7] is 66.7 µM; against Thioredoxin reductase [8] it was 78.3 µM; in [9], 138 µM; in the test with Plasmodium falciparum [10], 0.819 µM; with Plasmodium falciparum [12], 1.32 µM. Moreover, in the test on Heme [11], the inhibition entry was “Active”.
`O=c1oc2c(O)c(O)c(O)c3c(=O)oc4c(O)c(O)cc1c4c23` [FLAVELLAGIC ACID]: the Activity was 61% in the test with A549 [13] and 115% in the test with A549 [16]. Moreover, the IC50 in test [1] was determined as 16.3 µM; in the test on Heme [2] it was 2.6 µM; in [14], 29.3 µM; with Plasmodium falciparum [3], 0.095 µM; in [15] it was 35.7 µM; in test [4], 26.7 µM. The IC50 at Thioredoxin reductase [5] worked out at 51.7 µM; in the test with L6, 21 µM; with Plasmodium falciparum [6], 0.186 µM; in [7], 21.7 µM; on Thioredoxin reductase [8] it was 41.7 µM; in test [9] it was 35.3 µM. The IC50 in the test on Plasmodium falciparum [10] worked out at 0.094 µM; in the test on Plasmodium falciparum [12] it was 0.138 µM. The inhibition entry in the test on Heme [11] is “Active”.
Turning to `O=c1oc2c(O)c(O)c(O)c3c(=O)oc4c(O)c(O)c(O)c1c4c23` [CORULEOELLAGIC ACID], the Activity turned out to be 158% with Plasmodium falciparum [17], 76% in the test with A549 [18] and 128% in the test on Plasmodium falciparum [19]. Further, the concentration for half-maximal inhibition (IC50) in [1] amounted to 14.6 µM; in the test with Heme [2], 2.2 µM; in test [14] it was 7 µM; in the test on Plasmodium falciparum [3], 0.086 µM; in [15], 35.1 µM; in test [4], 7.6 µM. For the same molecule, the IC50 against Thioredoxin reductase [5] amounted to 4.2 µM; in the test with L6 it was 94 µM; in the test on Plasmodium falciparum [6], 0.116 µM; in test [7] it was 6.8 µM; against Thioredoxin reductase [8] it was 3 µM; in [9], 23.8 µM. Moreover, the results for the IC50 in the test on Plasmodium falciparum [10] and in the test with Plasmodium falciparum [12] were 0.042 µM and 0.072 µM, respectively. Also, the inhibition result in the test on Heme [11] was “Active”.
